From ChEMBL document CHEMBL1135862, “Bioactive 4-substituted-6-methyl-2-pyrones with promising cytotoxicity against A2780 and K562 cell lines” (Bioorg Med Chem Lett, 2002)

How the values were obtained:
[1] = system: Bacillus subtilis; test: Antimicrobial activity against Bacillus subtilis after 96h incubation; format: functional
Method in brief: (§1)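 Agar diffusion on cellulose disks loaded with 200 µg compound each. Bacteria read after 96 h, yeasts after 48 h. Activity is recorded as the radius in mm, or percent, of the inhibition zone. Squalestatin S1 (200 µg/disk) served as control in the yeast assay.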

[2] = system: Staphylococcus aureus; test: Antimicrobial activity against Staphylococcus aureus after 96h incubation; format: functional; method in brief: as §1
[3] = system: Candida albicans; test: Antimicrobial activity against Candida albicans after 48 hr incubation; format: functional; method in brief: as §1
[4] = system: Schizosaccharomyces pombe; test: The compound was evaluated for antimicrobial activity against Schizosaccharomyces pombe after 48 hr incubation; format: functional; method in brief: as §1
[5] = system: A2780; test: Inhibitory concentration in vitro for cytotoxic activity against A 2780 human ovarian carcinoma cells; format: functional, cell-based
Method in brief: (§2)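 MTT assay in 96-well plates, seeding 400–1000 cells/well. Cells recover 24 h, then drug in medium is added, three wells per dose. Incubate 5 days at 37 °C in 5% CO₂. Add MTT (3 mg/mL) for 3 h, dissolve formazan in DMSO, read at 540 nm minus 620 nm. Percent growth inhibition per dose comes from duplicate experiments, reported as mean and SD; IC50 is derived from these.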

[6] = system: Saccharomyces cerevisiae; test: Antimicrobial activity against Saccharomyces cerevisiae after 48 hr incubation; format: functional; method in brief: as §1
[7] = system: Escherichia coli; test: Antimicrobial activity against Escherichia coli after 96h incubation; format: functional; method in brief: as §1
[8] = system: K562; test: Inhibitory concentration in vitro for cytotoxic activity against K 562 human chronic myelogenous leukemia cells; format: functional, cell-based; method in brief: as §2
[9] = system: Escherichia coli; test: Antimicrobial activity against the Escherichia coli after 96 hr incubation; format: functional; parameters: concentration or dose not given beside the values; method in brief: as §1
[10] = system: Staphylococcus aureus; test: The compound was evaluated for anti microbial activity against Staphylococcus aureus after 96 hr incubation; format: functional; parameters: concentration or dose not given beside the values; method in brief: as §1
[11] = system: Bacillus subtilis; test: Antimicrobial activity against Bacillus subtilis after 96 hr incubation; format: functional; parameters: concentration or dose not given beside the values; method in brief: as §1
[12] = system: Candida albicans; test: Anti fungal activity against Candida albicans after 48 hr incubation; format: functional; parameters: concentration or dose not given beside the values; method in brief: as §1
[13] = system: Saccharomyces cerevisiae; test: Compound was evaluated for anti fungal activity against Saccharomyces cerevisiae after 48 hr incubation; format: functional; method in brief: as §1
[14] = system: Schizosaccharomyces pombe; test: Antimicrobial activity against Schizosaccharomyces pombe after 48 hr incubation; format: functional; method in brief: as §1

CCc1cc(C)oc(=O)c1
Inhibition [1]: 0 mm | Inhibition [2]: 0 mm | Inhibition [3]: 0 mm | Inhibition [4]: 0 radii mm-1 | IC50 [5]: > 50 µM | Inhibition [6]: 0 mm | Inhibition [7]: 21 mm | IC50 [8]: > 50 µM | Inhibition [9]: 23.8%

CCCCCCCc1cc(C)oc(=O)c1
Inhibition [10]: 15.9% | Inhibition [1]: 16 mm | Inhibition [2]: 14 mm | Inhibition [3]: 16 mm | Inhibition [4]: 34.1% | IC50 [5]: 41.8 µM | Inhibition [11]: 18.2% | Inhibition [6]: 5 mm | Inhibition [12]: 18.2% | Inhibition [13]: 5.7% | Inhibition [7]: 17 mm | Inhibition [14]: 30 mm | IC50 [8]: 28.7 µM | Inhibition [9]: 19.3%
